Legend:
[1] = Volume of distribution at steady state in Sprague-Dawley rat at 20 mg/kg, po and 5 mg/kg, iv; format: ADME, organism-based; settings: in vivo, read-out: Vdss
How it was run: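 Overnight-fasted animals dosed po in 0.5% methocel or iv in 60% PEG 200; plasma from serial blood samples stored at -10 °C, protein-precipitated with equal volume acetonitrile/0.1% formic acid, analysed by LC/MS/MS with internal standard against spiked blank-plasma standards; Cmax from po data, half-life from iv data.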

[2] = target: T1, Thromboxane A2 receptor (Homo sapiens, UniProt P21731); experiment: Displacement of [3H]SQ29548 from human TP receptor expressed in HEK293-EBNA cells by scintillation counting; format: cell-based
T1 sequence (P21731 whole entry): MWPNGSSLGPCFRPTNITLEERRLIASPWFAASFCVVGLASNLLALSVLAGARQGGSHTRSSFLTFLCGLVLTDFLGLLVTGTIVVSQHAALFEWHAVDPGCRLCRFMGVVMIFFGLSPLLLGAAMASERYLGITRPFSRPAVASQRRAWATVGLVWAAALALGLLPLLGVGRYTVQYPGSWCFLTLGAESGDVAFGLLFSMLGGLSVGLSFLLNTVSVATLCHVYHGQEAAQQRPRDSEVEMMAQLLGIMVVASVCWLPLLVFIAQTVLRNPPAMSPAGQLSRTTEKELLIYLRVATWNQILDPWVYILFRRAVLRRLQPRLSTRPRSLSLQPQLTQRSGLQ
How it was run: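 Radioligand binding on membranes from HEK 293(EBNA) clonal lines overexpressing each prostanoid receptor, using the respective 3H-prostaglandin or thromboxane ligand; EP4 binding also run with 10% human serum; Ki as means of at least three experiments (rEP2, rEP3 n = 1).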

SMILES: Cc1sc(C)c(C(=O)NC2(c3ccc(C(=O)O)cc3)CC2)c1Cc1ccc(C(F)(F)F)cc1
- Vd [1]: 2.6 L/kg
- Ki [2]: > 6.8 µM
